Experimental data from ChEMBL document CHEMBL1123392 (J Med Chem, 1986).
One block for each compound: values may come before it. Calls of active or inactive are those of the source. No cut-off for these calls is given here.

How the values were obtained:
Rattus norvegicus [1] = experiment: Effective dose which lowered the serum prolactin levels after ip administration in rats; format: functional
Summary of the method: (§1)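 Sprague–Dawley rats given α-methyltyrosine 200 mg/kg ip 1 h before compound. Decapitated 30 min after ip or 60 min after oral dosing. Serum prolactin measured by double-antibody RIA. ED50 = dose lowering prolactin to 50% of the α-methyltyrosine-treated control, from one dose–response curve of at least seven doses with 7–9 rats per dose.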

D(2) dopamine receptor = D(2) dopamine receptor (Rattus norvegicus, UniProt P61169); experiment: Compound was for its ability to displace [3H]haloperidol binding to rat striatal Dopamine receptor D2
Summary of the method: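 Rat striatal membranes at about 20 mg/mL final tissue concentration. [3H]haloperidol 2 nM, incubated 10 min. Nonspecific binding defined with (+)-butaclamol 1.0 μM.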

Rattus norvegicus [2] = experiment: Effective dose which lowered the serum prolactin levels after po administration in rats; format: functional; summary of the method: as §1
Rattus norvegicus [3] = species: Rattus norvegicus; experiment: Ability to induce contralateral rotational behavior in rats with a unilateral 6-OHDA-induced lesion of the nigrostriatal dopamine (DA) pathway.; format: functional
Summary of the method: (§2)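 Male Sprague–Dawley rats given unilateral 6-OHDA (8 μg in 3 μL, with ascorbic acid) into the left medial forebrain bundle under pentobarbital anesthesia. Rats were selected 3–4 weeks later for turning 8–10/min after apomorphine 0.25 mg/kg sc. Groups of 4–8 were dosed sc (in water or Tween 80 suspension) and recorded in automatic rotometers until turning stopped. Outputs: total contralateral turns and peak rotations/min.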

Rattus norvegicus [4] = experiment: Dopaminergic activity in rats rendered hypokinetic by the bilateral injection of 6-hydroxydopamine (6-OHDA) into the anterolateral hypothalamus at dose of 2.5 mg/kg sc; format: functional; conditions: route subcutaneous
Rattus norvegicus [5] = experiment: Max. intensity of rotational behavior in rats with a unilateral 6-OHDA-induced lesion of the nigrostriatal dopamine (DA) pathway at dose of 2.5 mg/kg sc.; format: functional; summary of the method: as §2
[6] = target: T1, Adrenergic receptor alpha-1 (Rattus norvegicus, UniProt P15823+P23944+P43140); experiment: Ability to displace [3H]WB-4101 from rat brain alpha-1 adrenergic receptor
T1 sequence (P15823 whole entry): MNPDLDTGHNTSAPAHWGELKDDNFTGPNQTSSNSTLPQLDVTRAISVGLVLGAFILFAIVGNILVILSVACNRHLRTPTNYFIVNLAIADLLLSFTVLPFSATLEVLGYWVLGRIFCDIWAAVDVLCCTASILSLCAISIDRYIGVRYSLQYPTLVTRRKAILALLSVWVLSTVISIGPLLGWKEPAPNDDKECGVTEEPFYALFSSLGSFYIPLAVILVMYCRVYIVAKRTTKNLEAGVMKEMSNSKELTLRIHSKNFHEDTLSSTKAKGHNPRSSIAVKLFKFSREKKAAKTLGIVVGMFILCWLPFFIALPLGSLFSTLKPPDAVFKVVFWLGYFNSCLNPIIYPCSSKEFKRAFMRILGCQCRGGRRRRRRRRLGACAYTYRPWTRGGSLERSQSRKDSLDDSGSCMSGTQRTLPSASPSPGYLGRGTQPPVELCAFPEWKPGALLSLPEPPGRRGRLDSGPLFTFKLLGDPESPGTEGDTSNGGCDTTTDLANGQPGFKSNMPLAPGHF
T1 sequence (P23944 whole entry): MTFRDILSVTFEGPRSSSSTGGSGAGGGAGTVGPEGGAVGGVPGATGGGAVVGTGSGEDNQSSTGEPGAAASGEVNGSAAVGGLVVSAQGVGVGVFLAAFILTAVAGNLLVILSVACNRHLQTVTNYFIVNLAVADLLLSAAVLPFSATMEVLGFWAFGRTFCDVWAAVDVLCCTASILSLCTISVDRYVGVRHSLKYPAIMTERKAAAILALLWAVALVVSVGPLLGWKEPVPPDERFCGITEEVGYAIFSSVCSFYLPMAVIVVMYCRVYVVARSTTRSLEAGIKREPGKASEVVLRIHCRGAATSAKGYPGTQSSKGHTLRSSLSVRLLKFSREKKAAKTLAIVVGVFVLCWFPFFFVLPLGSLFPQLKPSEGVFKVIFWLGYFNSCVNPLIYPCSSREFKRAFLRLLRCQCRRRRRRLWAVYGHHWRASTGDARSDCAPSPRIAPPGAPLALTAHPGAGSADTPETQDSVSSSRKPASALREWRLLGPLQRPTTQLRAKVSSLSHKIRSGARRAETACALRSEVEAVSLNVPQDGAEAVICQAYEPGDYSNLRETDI
T1 sequence (P43140 whole entry): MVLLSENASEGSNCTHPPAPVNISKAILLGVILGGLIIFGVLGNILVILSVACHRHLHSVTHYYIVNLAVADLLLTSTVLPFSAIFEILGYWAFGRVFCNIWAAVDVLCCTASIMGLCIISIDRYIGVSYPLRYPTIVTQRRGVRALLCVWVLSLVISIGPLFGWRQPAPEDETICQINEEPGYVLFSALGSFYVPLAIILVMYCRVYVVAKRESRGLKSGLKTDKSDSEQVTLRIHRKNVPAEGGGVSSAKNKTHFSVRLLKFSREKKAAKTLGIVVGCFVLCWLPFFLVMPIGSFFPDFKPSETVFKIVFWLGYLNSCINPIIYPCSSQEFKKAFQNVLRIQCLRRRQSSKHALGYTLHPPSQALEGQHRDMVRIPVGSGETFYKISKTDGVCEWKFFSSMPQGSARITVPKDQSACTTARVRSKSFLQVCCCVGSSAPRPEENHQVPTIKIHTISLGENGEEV
Summary of the method: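 Rat whole brain minus cerebellum and brain stem, membranes at about 20 mg/mL final tissue concentration. [3H]WB-4101 0.22 nM, incubated 15 min. Nonspecific binding defined with (-)-norepinephrine 2 μM. IC50 = concentration giving 50% displacement of specific binding, taken from Hill linearization. Three separate experiments.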

Rattus norvegicus [7] = experiment: Dopaminergic activity in rats rendered hypokinetic by the bilateral injection of 6-hydroxydopamine (6-OHDA) into the anterolateral hypothalamus at dose of 5 mg/kg sc; format: functional; conditions: route subcutaneous
Rattus norvegicus [8] = experiment: Dopaminergic activity in rats rendered hypokinetic by the bilateral injection of 6-hydroxydopamine (6-OHDA) into the anterolateral hypothalamus at dose of 50 mg/kg sc; Inactive; format: functional, organism-based; set-up: dose 50 mg/kg
Rattus norvegicus [9] = experiment: Dopaminergic activity in rats rendered hypokinetic by the bilateral injection of 6-hydroxydopamine (6-OHDA) into the anterolateral hypothalamus at dose of 1.25 mg/kg sc; format: functional; conditions: route subcutaneous
Rattus norvegicus [10] = experiment: Dopaminergic activity in rats rendered hypokinetic by the bilateral injection of 6-hydroxydopamine (6-OHDA) into the anterolateral hypothalamus at dose of 10 mg/kg sc; format: functional; conditions: route subcutaneous
Rattus norvegicus [11] = experiment: Dopaminergic activity in rats rendered hypokinetic by the bilateral injection of 6-hydroxydopamine (6-OHDA) into the anterolateral hypothalamus at dose of 50 mg/kg sc; format: functional; conditions: route subcutaneous
Rattus norvegicus [12] = experiment: Max. intensity of rotational behavior in rats with a unilateral 6-OHDA-induced lesion of the nigrostriatal dopamine (DA) pathway at dose of 2.5 mg/kg sc; format: functional; conditions: route subcutaneous; summary of the method: as §2
Rattus norvegicus [13] = species: Rattus norvegicus; experiment: Ability to induce contralateral rotational behavior in rats with a unilateral 6-OHDA-induced lesion of the nigrostriatal dopamine (DA) pathway; format: functional; summary of the method: as §2
Rattus norvegicus [14] = experiment: Dopaminergic activity in rats rendered hypokinetic by the bilateral injection of 6-hydroxydopamine (6-OHDA) into the anterolateral hypothalamus at dose of 25 mg/kg sc; format: functional; conditions: route subcutaneous
Rattus norvegicus [15] = experiment: Dopaminergic activity in rats rendered hypokinetic by the bilateral injection of 6-hydroxydopamine (6-OHDA) into the anterolateral hypothalamus at dose of 25 mg/kg sc; Inactive; format: functional, organism-based; set-up: dose 25 mg/kg
[16] = Rattus norvegicus, Serum, po, read-out: ED50
[17] = Rattus norvegicus, Serum, ip, read-out: ED50

Sequence of D(2) dopamine receptor (P61169 whole entry): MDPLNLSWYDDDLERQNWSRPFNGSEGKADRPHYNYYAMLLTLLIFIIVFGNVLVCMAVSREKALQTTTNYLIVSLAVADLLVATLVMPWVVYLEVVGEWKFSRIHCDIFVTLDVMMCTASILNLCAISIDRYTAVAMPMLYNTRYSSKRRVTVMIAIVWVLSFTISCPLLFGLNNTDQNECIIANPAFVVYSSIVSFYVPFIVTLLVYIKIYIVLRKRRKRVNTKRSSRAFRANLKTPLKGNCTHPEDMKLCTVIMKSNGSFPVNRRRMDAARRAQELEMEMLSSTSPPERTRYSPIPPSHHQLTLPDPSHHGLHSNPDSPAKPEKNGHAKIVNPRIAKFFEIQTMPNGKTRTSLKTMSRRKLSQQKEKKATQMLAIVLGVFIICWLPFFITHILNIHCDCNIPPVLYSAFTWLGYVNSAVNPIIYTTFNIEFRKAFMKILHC

IC50 (D(2) dopamine receptor): 1.05 µM
Structure (SMILES): COc1ccc([C@H](O)[C@@H](C)N2CCN(c3cccccc3=O)CC2)cc1OC (stereo in doubt; 14)
ED50 (Rattus norvegicus [1]): 0.2 mg/kg
ED50 (Rattus norvegicus [2]; [16]): 0.25 mg/kg
Activity (Rattus norvegicus [3]): 1903
Activity (Rattus norvegicus [4]): 111
Max intensity (Rattus norvegicus [5]; 2.5 mg/kg): 9.5 rotations min-1

IC50 [6]: 90 µM
Structure (SMILES): NCCc1ccc(O)c(O)c1 [DOPAMINE]

IC50 (D(2) dopamine receptor): 16.6 µM
IC50 [6]: 1.44 µM
Structure (SMILES): COc1ccc([C@@H](O)CN2CCN(c3cccccc3=O)CC2)cc1OC
ED50 (Rattus norvegicus [1]; [17]): 2.7 mg/kg
Activity (Rattus norvegicus [7]): 27
Activity (Rattus norvegicus [3]): 140
Max intensity (Rattus norvegicus [5]): 1.3 rotations min-1

Structure (SMILES): COc1cccc(C(O)CN2CCN(c3cccccc3=O)CC2)c1 (centres undefined)
Activity (Rattus norvegicus [8]): inactive

Structure (SMILES): COc1ccc([C@H](O)[C@@H](C)N2CCN(c3cccccc3=O)CC2)cc1OC (stereo in doubt; 18)
ED50 (Rattus norvegicus [1]): 0.04 mg/kg
ED50 (Rattus norvegicus [2]): 0.15 mg/kg
Activity (Rattus norvegicus [3]): 2109
Activity (Rattus norvegicus [9]): 186
Max intensity (Rattus norvegicus [5]; 2.5 mg/kg): 14.6 rotations min-1

Structure (SMILES): O=c1cccccc1N1CCN(CCc2ccccc2)CC1
Activity (Rattus norvegicus [8]): inactive

Structure (SMILES): COc1cc(C(O)CN2CCN(c3cccccc3=O)CC2)cc(OC)c1OC (centres undefined)
Activity (Rattus norvegicus [8]): inactive

IC50 (D(2) dopamine receptor): 8.55 µM
Structure (SMILES): COc1ccc([C@@H](O)[C@@H](C)N2CCN(c3cccccc3=O)CC2)cc1OC
Activity (Rattus norvegicus [10]): 55

Structure (SMILES): COc1ccc(C(O)CN2CCN(c3cccccc3=O)CC2)cc1 (centres undefined)
Activity (Rattus norvegicus [11]): 105

Structure (SMILES): O=c1cccccc1N1CCN(CC(O)c2ccccc2)CC1 (centres undefined)
Activity (Rattus norvegicus [8]): inactive

IC50 (D(2) dopamine receptor): 2.2 µM
IC50 [6]: 1.09 µM
Structure (SMILES): COc1ccc([C@H](O)CN2CCN(c3cccccc3=O)CC2)cc1OC [CILADOPA]
ED50 (Rattus norvegicus [1]; [17]): 0.36 mg/kg
ED50 (Rattus norvegicus [2]; [16]): 0.9 mg/kg
Activity (Rattus norvegicus [7]): 320
Activity (Rattus norvegicus [3]): 1770
Max intensity (Rattus norvegicus [5]): 10.7 rotations min-1

IC50 (D(2) dopamine receptor): 1.5 µM
IC50 [6]: 1.07 µM
Structure (SMILES): COc1ccc(C(O)CN2CCN(c3cccccc3=O)CC2)cc1OC.Cl (centres undefined)
ED50 (Rattus norvegicus [1]; [17]): 0.48 mg/kg
Activity (Rattus norvegicus [10]): 191
Max intensity (Rattus norvegicus [12]): 9.2 rotations min-1
ED50 (Rattus norvegicus [2]; [16]): 2 mg/kg
Activity (Rattus norvegicus [13]): 823

IC50 (D(2) dopamine receptor): 0.76 µM
Structure (SMILES): O=c1cccccc1N1CCN(CCc2ccc(O)c(O)c2)CC1
Activity (Rattus norvegicus [14]): 98

IC50 (D(2) dopamine receptor): 0.88 µM
Structure (SMILES): COc1ccc(CCN2CCN(c3cccccc3=O)CC2)cc1OC
Activity (Rattus norvegicus [10]): 101

Structure (SMILES): COc1ccc(CC/N=c2/cccccc2O)cc1OC
Activity (Rattus norvegicus [8]): inactive

Structure (SMILES): COc1ccc(CCNCC/N=c2/cccccc2O)cc1OC
Activity (Rattus norvegicus [8]): inactive

Structure (SMILES): O=c1cccccc1N1CCN(CC(O)c2ccc(F)cc2)CC1 (centres undefined)
Activity (Rattus norvegicus [8]): inactive

Structure (SMILES): COc1ccc([C@H](O)[C@@H](C)N2CCN(c3cccccc3=O)CC2)cc1OC (stereo in doubt; 17)
ED50 (Rattus norvegicus [1]): 2.2 mg/kg
Activity (Rattus norvegicus [3]): 121
Activity (Rattus norvegicus [4]): 20
Max intensity (Rattus norvegicus [5]; 2.5 mg/kg): 1.1 rotations min-1

Structure (SMILES): COc1cc(C(O)CN2CCN(c3cccccc3=O)CC2)ccc1O (centres undefined)
Activity (Rattus norvegicus [15]): inactive

Structure (SMILES): COc1ccc(C(O)CN2CCN(c3ccccc3)CC2)cc1OC (centres undefined)
Activity (Rattus norvegicus [8]): inactive

Structure (SMILES): CC(C)C[C@H]1C(=O)N2CCC[C@H]2[C@]2(O)O[C@](NC(=O)[C@@H]3C=C4c5cccc6[nH]c(Br)c(c56)C[C@H]4N(C)C3)(C(C)C)C(=O)N12 [BROMOCRIPTINE]
ED50 (Rattus norvegicus [1]; [17]): 0.24 mg/kg
Activity (Rattus norvegicus [10]): 112
ED50 (Rattus norvegicus [2]; [16]): 0.6 mg/kg
Activity (Rattus norvegicus [3]): 836
Max intensity (Rattus norvegicus [5]): 4.7 rotations min-1

Structure (SMILES): O=c1cccccc1N1CCN(CCc2ccc(F)cc2)CC1
Activity (Rattus norvegicus [8]): inactive

Structure (SMILES): COc1ccc(CCN2CCCN(c3cccccc3=O)CC2)cc1OC
Activity (Rattus norvegicus [8]): inactive
